Bioassay records: PubChem BioAssay, several laboratories
An excerpt weighted towards active compounds, which were near 2.3% of everything screened.
ROMK mod: modulators of human ROMK potassium channel; Tet-inducible ROMK, thallium flux fluorescence; actives lie on both sides; B-score at 10 µM; P48048; 130,000 tested, 2% active;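 active = signal ratio slope over the read window, or its plate-corrected B-score, at least 3 SD from the plate mean, either direction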;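 also: B-score of the F/F0 ratio slope over 7 to 12 s after thallium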
Autophagy mod: modulators of autophagy; calls only at 10 µM (by protocol); MEF GFP-LC3 puncta imaging; test concentration mostly 10 µM; AID 463193; 190,000 tested, 0.98% active;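 active = percentage of spot-positive cells more than 3 SD above its plate mean, without a fluorescence outlier flag or 80% toxicity; inconclusive = no clear call, values can overlap the other calls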;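 also: spot-positive cell cutoff set from DMSO-treated cells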
ABCB1 inh: human ABCB1 inhibition, ABCG2 as counter-screen; 190,000 tested, 0.067% active; inhibition, % at 6.6 µM; CCRF-Adr cells, JC-1 efflux, flow cytometry; P08183; in the data active = inhibition above about 40%;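 also: 0% = vehicle and 100% = reference inhibitor; higher value means more JC-1 retained so stronger ABCB1 efflux block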
Target sequence (P08183 whole entry, looked up): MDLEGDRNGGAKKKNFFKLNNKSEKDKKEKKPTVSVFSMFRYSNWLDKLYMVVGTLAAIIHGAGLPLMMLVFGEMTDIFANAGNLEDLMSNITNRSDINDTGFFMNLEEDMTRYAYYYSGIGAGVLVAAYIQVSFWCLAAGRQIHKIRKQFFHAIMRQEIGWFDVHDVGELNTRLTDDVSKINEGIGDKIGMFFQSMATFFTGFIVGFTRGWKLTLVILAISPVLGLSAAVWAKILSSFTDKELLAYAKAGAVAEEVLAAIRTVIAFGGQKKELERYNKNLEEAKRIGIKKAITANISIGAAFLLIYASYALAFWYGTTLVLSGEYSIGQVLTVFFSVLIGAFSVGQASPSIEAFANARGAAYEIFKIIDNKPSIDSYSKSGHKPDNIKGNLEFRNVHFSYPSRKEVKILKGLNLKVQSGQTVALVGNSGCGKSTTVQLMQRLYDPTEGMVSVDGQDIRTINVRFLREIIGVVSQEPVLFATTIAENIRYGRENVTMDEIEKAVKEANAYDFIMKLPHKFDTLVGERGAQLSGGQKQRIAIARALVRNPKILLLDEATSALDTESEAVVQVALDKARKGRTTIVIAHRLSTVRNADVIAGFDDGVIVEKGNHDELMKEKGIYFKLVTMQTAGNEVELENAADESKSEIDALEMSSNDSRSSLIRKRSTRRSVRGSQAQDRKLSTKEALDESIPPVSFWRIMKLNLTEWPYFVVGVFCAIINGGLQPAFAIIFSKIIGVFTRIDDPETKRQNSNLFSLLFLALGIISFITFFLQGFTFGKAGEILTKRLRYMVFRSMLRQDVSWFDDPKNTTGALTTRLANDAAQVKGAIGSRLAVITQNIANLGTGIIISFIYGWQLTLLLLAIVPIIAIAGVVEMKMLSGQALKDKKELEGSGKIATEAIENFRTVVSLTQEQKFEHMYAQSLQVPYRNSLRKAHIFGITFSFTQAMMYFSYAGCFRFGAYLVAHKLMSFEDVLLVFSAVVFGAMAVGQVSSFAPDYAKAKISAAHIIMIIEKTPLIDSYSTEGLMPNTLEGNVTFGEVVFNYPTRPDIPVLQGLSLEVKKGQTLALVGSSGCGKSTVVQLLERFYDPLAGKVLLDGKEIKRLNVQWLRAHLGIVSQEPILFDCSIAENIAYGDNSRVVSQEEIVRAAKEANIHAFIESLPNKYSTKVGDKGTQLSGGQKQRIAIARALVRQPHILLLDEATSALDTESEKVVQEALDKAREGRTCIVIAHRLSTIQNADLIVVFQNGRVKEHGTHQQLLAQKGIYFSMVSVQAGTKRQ
sdo1 growth: compounds rescuing growth of sdo1-depleted yeast, bone marrow failure model | S. cerevisiae sdo1-depleted JHY4D growth rescue, OD600 30 h; hits give high values; pdr5 snq2 efflux-pump mutant strain | z-score at 10 µM | 140,000 tested, 0.21% active | AID 817;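 active = z-score above 3 at both the 24 hr and the 30 hr optical density reads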;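 also: z-score against mean and SD of all compound wells on the same plate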
Ins promoter up: MIN6 insulin promoter up-regulation | MIN6 insulin promoter-GFP reporter, high-content imaging; hits give high values | z-score at 5 µM | 190,000 tested, 0.3% active;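 active = z-score above 3 at 5 µM with at least 500 cells counted in the well; inconclusive = wells under 500 cells, flagged as cytotoxic or low count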
ABCG2 block: human ABCG2 inhibition, ABCB1 as counter-screen. inhibition, % at 6.6 µM. IgMXP3 cells, JC-1 efflux, flow cytometry. Q9UNQ0. AID 1325. 190,000 tested, 0.1% active;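 active = inhibition above 80%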;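 also: 0% = DMSO and 100% = nicardipine control wells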
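test system = two drug-resistant human cell lines, ABCG2 and ABCB1 | amount = 3 million cells/mL final, two lines in 1:1 ratio | reagent = JC-1 transporter substrate | doses = one concentration, 6.6 µM final | incubation = 10 min at 25 °C | signal = flow cytometric JC-1 green MFI at 530 nm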
ROMK hit retest: confirmation of human ROMK potassium channel modulators | shares compounds with ROMK mod | ROMK thallium flux, fluorescence ratio; hits give low values | normalized thallium flux (F/F0 slope) at 10 µM | 3,000 tested, 54% active;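 active = Flux at 10 µM at least 3 SD below or above vehicle control mean in one or both replicates; inconclusive = no clear call, values can overlap the other calls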
* hit, by the source's call; i = inactive; ? = inconclusive; · = not tested or not shown.

SMILES | ROMK mod | Autophagy mod | ABCB1 inh | sdo1 growth | Ins promoter up | ABCG2 block | ROMK hit retest
Cc1ccc(C(=O)C(c2ccccc2)N2Cc3ccccc3C2=N)cc1 (stereo not drawn) | -3* | i | 2 | -1.6 | · | -3 | 0.054*
CCn1cc(C(=O)NCC(=O)OC)c2cc(OC)c(OC)cc2c1=O | · | i | 0 | 0.94 | 0.69 | 1 | ·
Cc1ccc2nc(NC(=O)c3ccc(OCC4CCCO4)cc3)sc2c1 (stereo not drawn) | -0.74 | i | 0 | -0.63 | -0.49 | -6 | ·
O=C1C(CSCc2ccccc2)NC(=S)N1c1ccccc1 (stereo not drawn) | -0.058 | · | · | · | 0.19 | · | ·
O=C(CCNC(=O)c1ccccc1Cl)NC1=NCCS1 | 0.017 | i | 0 | · | -1.2 | 1 | ·
O=c1c(Cc2ccc(Cl)cc2)c(O)ccn1Cc1ccncc1 | 0.64 | i | 1 | · | -0.07 | 2 | ·
CC1=Nc2ccccc2/C1=C\c1nc(-c2ccccc2)oc1O | -1.5 | i | 1 | -1.5 | -1 | 2 | ·
COc1ccc(-c2nnc(-c3cc4c(ccc5ccccc54)oc3=O)o2)cc1 | · | i | -7 | -0.09 | -0.04 | -5 | ·
S=C(NCCCN1CCOCC1)NCCCN1CCOCC1 | -0.048 | i | 0 | -0.03 | -0.36 | 1 | ·
Cc1nc(CC(=O)c2ccc(O)c(C)c2O)cs1 | · | · | · | · | 0.11 | · | ·
CC1=NN(c2cccc(C(=O)O)c2)C(=O)/C1=C\C=C/c1ccccc1 | -8.3* | i | 0 | · | 0.24 | 2 | 0.047*
O=C(Nc1cccc(Cl)c1)Nc1ccnc(-c2cccnc2)n1 | 2.4* | i | 0 | · | -1.6 | 1 | 0.08
Cc1cccc(N=Nc2cnc(N)s2)c1 | 0.78 | · | · | · | -0.77 | · | ·
COC(=O)C1=C(N)OC2=C(C(=O)CC(C)(C)C2)C1c1cccnc1 (stereo not drawn) | 4* | i | 0 | 0.67 | · | 0 | 0.072
NC1=NC(=O)/C(=C\c2cc([N+](=O)[O-])ccc2Cl)S1 | -2* | i | 1 | · | 2.4 | 5 | 0.066*
CC(C)n1nc(C(=O)Nc2nc3ccccc3[nH]2)c2ccccc2c1=O | 0.5 | i | 1 | · | -0.54 | 3 | ·
COc1ccc(C(=O)/C=C/c2cn(CC(O)CN3CCN(C)CC3)c3ccccc23)cc1OC (stereo not drawn) | · | · | · | · | 0.38 | · | 0.059*
CC(=NCc1ccco1)c1c(O)n(C2CCCCC2)c(=O)[nH]c1=O | -2.8* | i | -2 | -1.1 | 1 | 0 | 0.058*
C/C(=N\Nc1cccc(C(F)(F)F)c1)c1ccc(O)cc1 | -0.29 | i | 0 | · | -0.97 | 2 | ·
CCN(CC)c1ccc(N=Cc2cc(Br)ccc2O)cc1 | -5.6* | i | 0 | · | -0.3 | 1 | 0.064*
CCn1nc(C(=O)OCc2cccc(S(=O)(=O)N(C)C)c2)c2ccccc2c1=O | · | · | · | · | -0.42 | · | ?
CN1C(=O)/C(=C/c2cc(C(C)(C)C)c(O)c(C(C)(C)C)c2)NC1=S | · | i | 0 | · | -0.81 | 0 | ·
CCCCC(=O)Nc1ccc(C(=O)Nc2ccc(OC)cc2[N+](=O)[O-])cc1 | · | i | 0 | -0.76 | -0.12 | 8 | 0.035*
C=C(C)C1(O)OC(=O)C=C1OC (stereo not drawn) | · | i | 1 | · | 1.3 | 2 | ·
CCOc1cc(/C=N/NC(=O)CCc2n[nH]c(=O)[nH]c2=O)ccc1O | 1.1 | i | 2 | · | 0.05 | 5 | ·
SMILES | ROMK mod | Autophagy mod | ABCB1 inh | sdo1 growth | Ins promoter up | ABCG2 block | ROMK hit retest
Cc1ccc(OCC(=O)Nc2cccc(-c3nnc(-c4ccccc4)o3)c2)cc1 | · | i | 2 | 0.92 | -0.36 | 4 | 0.079
CCN(CC)S(=O)(=O)c1ccc(C)c(NC(=O)Cn2cnc3cc([N+](=O)[O-])ccc3c2=O)c1 | 2.9* | i | -1 | · | -0.05 | -2 | ?
O=C(CN(C(=O)CNC(=O)c1ccco1)c1ccc2c(c1)OCCO2)NC1CCCC1 | 0.54 | i | 0 | · | · | 1 | ·
CNC(=O)c1nnsc1S(=O)(=O)c1ccc(Cl)cc1 | -5.6* | i | 0 | · | 0.44 | 0 | 0.053*
COc1ccc(C2=NOC(COc3ccc4c(C)cc(=O)oc4c3)C2)c(OC)c1 (stereo not drawn) | · | · | · | · | -0.85 | · | ·
CC(C)N1CCc2c(sc(NC(=O)c3cc4cc([N+](=O)[O-])ccc4s3)c2C(N)=O)C1 | -0.073 | i | -1 | · | · | 0 | ·
Cc1ccc(C2CC2C(=O)NNC(=S)Nc2cccc(Cl)c2)cc1 (stereo not drawn) | · | i | -1 | -1.7 | · | -3 | ?
COc1ccc(-c2cc(C(=O)Nc3cc(C)nn3-c3ccccc3)no2)cc1OC | 3.7* | i | 0 | · | -0.53 | 0 | 0.077
CN(CCC#N)C(=O)COC(=O)c1ccc(CNS(=O)(=O)c2ccc(F)c(Cl)c2)cc1 | · | i | 0 | 0.24 | -0.11 | 2 | ·
COc1ccc(C(=O)NCc2ccc(S(N)(=O)=O)cc2)cc1[N+](=O)[O-] | -13* | i | 2 | · | 0.59 | 20 | 0.089
O=C(N/N=C/c1ccc(O)cc1)c1cc(C23CC4CC(CC(C4)C2)C3)[nH]n1 | · | · | · | · | -0.21 | · | 0.072
CN(O)/C=N/C(=S)Nc1ccc(Cl)cc1Cl | 2.4* | i | 2 | · | -0.65 | 4 | 0.08
CCCCC(NS(=O)(=O)c1ccc(OC)cc1)C(=O)O (stereo not drawn) | · | i | -1 | -0.3 | · | -1 | ·
O=C(NCc1ccco1)c1nn2c(C(F)(F)F)cc(-c3cccs3)nc2c1Br | · | i | 0 | -0.25 | -0.54 | -1 | ·
COC(=O)C1=C(Nc2ccc(C)cc2)C=C(C)C(C(=O)OC)C1c1cccc(OC)c1 (stereo not drawn) | -1.4 | i | 1 | -0.7 | · | 6 | ·
Cn1nnnc1SCCNCc1ccccc1OCc1ccc(F)cc1 | -3.8* | i | 2 | · | -0.26 | 3 | 0.059*
CC1(C)CC(NC(=O)Cc2ccccc2[N+](=O)[O-])CC(C)(C)N1 | · | i | 2 | 1.8 | 0.22 | 22 | ·
COc1cc(/C=C/C(=O)OCC(=O)NC2CC2)cc(S(=O)(=O)N2CCc3ccccc32)c1OC | -18* | i | 3 | · | -0.15 | 11 | 0.071
CCOC(=O)N/N=C/c1c(F)c(F)c(F)c(F)c1F | 1.5* | i | 0 | -0.19 | 0.79 | 4 | 0.088
COc1ccc(C(=O)c2cc([N+](=O)[O-])ccc2N2CCOCC2)cc1 | 5.6* | i | 0 | 0.74 | -2.6 | 1 | 0.091
N#Cc1c(NC(=O)C2CC=CCC2C(=O)O)sc2c1CCCCCC2 (stereo not drawn) | · | i | 1 | 0.11 | -0.08 | 9 | ·
O=C(Nc1cccc(C(=O)N2CCN(c3cccc(Cl)c3)CC2)c1)c1ccccc1 | -0.053 | i | 4 | · | -1.2 | 14 | ·
C/C(=N\NC(=S)Nc1c(C)cccc1C)c1ccc(O)cc1 | · | · | · | · | -0.03 | · | 0.078
CC1=C(C(=O)OCC(Cl)(Cl)Cl)N2C(=O)C(NC(=O)Cc3ccccc3)C2SC1 (stereo not drawn) | -3.1* | i | 1 | · | 0.62 | 3 | 0.061*
